# Results of several laboratories.
# Lines come from different studies, so protocols differ.
# LCK: Tyrosine-protein kinase Lck (LCK, Homo sapiens, UniProt P06239)
# LCK phosphorylated: Tyrosine-protein kinase Lck, phosphorylated (LCK, Homo sapiens, UniProt P06239)
SMILES,target,assay,setting,measurement,value
Cc1cnn2ncc(-c3ccnc(N(C)C)n3)c2c1,LCK,cell-free assay,1 µM,remaining signal,100%
C[C@@H](c1cccc(C#N)c1)n1cc(Cl)cc(C(N)=O)c1=N,LCK,"binding, competition with immobilised ligand",1 µM,remaining binding,90%
COc1cc2ncnc(Nc3ccc(Oc4ccccc4)cc3C)c2cc1OC,LCK,"enzyme activity, inhibitor",1 µM,inhibition,92%
CNC(=O)c1ccccc1Nc1cc(Nc2ccc(N3CCOCC3)cc2OC)ncc1C(F)(F)F,LCK,"enzyme activity, inhibitor",1 µM,inhibition,> 50%
CNC(=O)c1cc2c(Oc3ccc(NC(=O)C4(C(=O)Nc5ccc(F)cc5)CC4)cc3)ccnc2cc1OC,LCK,"enzyme activity, inhibitor, radiometric",1 µM,inhibition,99%
CNc1cccc2cc(C(=O)Nc3ccc(C(=O)O)cc3)c(=O)[nH]c12,LCK,"enzyme activity, inhibitor",10 µM,inhibition,0.91%
CN(C)C1CCN(CC#Cc2nn(C3CCCC3)c3nc(NCc4ccccc4)ncc23)C1 (stereo not shown),LCK,"enzyme activity, inhibitor, FRET",1 µM,inhibition,31%
COc1cc(/C=C/C(=O)CC(=O)/C=C/c2ccc(O)c(OC)c2)ccc1O,LCK,"enzyme activity, inhibitor",1 µM,activity vs control,80%
CCOc1cc(-c2nncn2C)ccc1Nc1ncc2cc(C)nc(NCC(C)(C)C)c2n1,LCK,"enzyme activity, inhibitor, FRET",1 µM,inhibition,< 15%
Cc1cc(NC(=O)c2cccc3cc(-c4cccc5[nH]nc(N)c45)ccc23)ccc1F,LCK phosphorylated,"enzyme activity, inhibitor",0.1 µM,activity vs control,88%
CC(=O)C1=C(C)N(c2cccc(C(F)(F)F)c2)C(=O)N[C@@H]1c1ccc(C#N)nc1,LCK,"cell-free assay, competition with immobilised ligand",1 µM,remaining binding,100%
Cc1ccc(C(=O)NCc2ccsc2)cc1C#Cc1cn(C(C)C)c2ncnc(N)c12,LCK phosphorylated,"enzyme activity, inhibitor",1 µM,activity vs control,2%
NS(=O)(=O)c1cc(NC(=O)Cc2ccccc2)ccc1Oc1cccc(Cl)c1,LCK,"cell-free assay, competition with immobilised ligand",1 µM,remaining binding,70%
Cc1ccc(Nc2nccc(N(C)c3ccc4c(C)n(C)nc4c3)n2)cc1S(N)(=O)=O,LCK,"enzyme activity, inhibitor",0.3 µM,inhibition,59%
Cc1cn(-c2cc(NC(=O)c3ccc(C)c(Nc4nccc(-c5cccnc5)n4)c3)cc(C(F)(F)F)c2)cn1,LCK,"enzyme activity, inhibitor",0.5 µM,activity vs control,22.2%
C=CC(=O)Nc1cc(Nc2nccc(Nc3cc(Cl)c(F)cc3C(C)(C)O)n2)c(OC)cc1N1CC[C@@H](N(C)C)C1,LCK phosphorylated,"enzyme activity, inhibitor",1 µM,inhibition,5%
CC/C(=N\NC(=O)NCc1cccc(O)c1)c1ccc(O)c(C)c1O,LCK,"enzyme activity, inhibitor",0.1 µM,inhibition,2%
CSc1cccnc1N1CCN(Cc2nc3ccccc3[nH]2)CC1,LCK,"binding, competition with immobilised ligand",1 µM,remaining binding,100%
CNCc1ccc(-c2cc(-c3nc(-c4ccc(S(=O)(=O)C(C)C)cc4)cnc3N)on2)cc1,LCK,"enzyme activity, inhibitor",0.4 µM,inhibition,42%
CNC(=O)Nc1ccc2c(c1)[C@@]1(CC2)OC(=O)N(CC(=O)N(Cc2ccc(F)cc2)[C@@H](C)C(F)(F)F)C1=O,LCK,"cell-free assay, competition with immobilised ligand",1 µM,remaining binding,86%
O=C1c2ccccc2-c2n[nH]c3cccc1c23,LCK,"enzyme activity, inhibitor",0.5 µM,activity vs control,97.1%
O=C(Nc1cccnn1)N1CC(C/C=C/c2cncc(Oc3ccc(C(F)(F)F)cn3)n2)C1,LCK,"cell-free assay, competition with immobilised ligand",1 µM,remaining binding,100%
N[C@H]1CCN(c2nccc(-c3cnn4ncccc34)n2)C1,LCK,cell-free assay,1 µM,remaining signal,90%
CCS(=O)(=O)c1cc2cc(C[C@@](O)(CC(C)(C)c3ccc(F)cc3C(N)=O)C(F)(F)F)[nH]c2cn1,LCK,"cell-free assay, competition with immobilised ligand",1 µM,remaining binding,81%
FC(F)(F)Oc1cccc(-c2cnc3ccc(-c4ccncc4)nn23)c1,LCK,"enzyme activity, inhibitor, radiometric",1 µM,activity vs control,35%
